Calls of active or inactive are those of the source. No cut-off for these calls is given here.
Experiments:
A498 [1] = experiment: Cell cycle arrest in human A498 cells assessed as accumulation at G2/M phase at 0.5 uM after 48 hrs by propidium iodide staining-based flow cytometry (reference value: 5.39 +/- 0.01%); format: functional
SN12C = experiment: Cytotoxicity against human SN12C cells after 48 hrs by sulforhodamine B assay; format: functional
SF-539 = experiment: Cytotoxicity against human SF539 cells after 48 hrs by sulforhodamine B assay; format: functional; conditions: SF-539, 48 h
A498 [2] = experiment: Induction of apoptosis in human A498 cells assessed as early apoptotic cells at 0.5 uM after 24 hrs by AnnexinV/FITC-propidium iodide staining-based flow cytometry (reference value: 3.9%); format: functional
A498 [3] = experiment: Antitumor activity against human A498 cells xenografted in BALB/cAnN.Cg-Foxn1nu/CrlNarl nude mouse assessed as suppression of tumor growth at 60 mg/kg/day, ip qd administered 5 times a week for 28 days measured every 7 days relative to control; format: functional; conditions: route intraperitoneal, read-out: TGI
Outline: (§1)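 Male nude mice (18–20 g, 4–6 weeks) were inoculated subcutaneously with A498 cells, 2 × 10⁶ per mouse in 0.1 mL PBS. Once tumors reached 100 mm³, mice were randomized and given ip doses of 30 or 60 mg/kg, 5 times per week for 4 weeks. Body weight and tumor size were recorded every 7 days over 28 days. Volume = 1/2 ([…]).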

UACC-257 = experiment: Cytotoxicity against human UACC257 cells after 48 hrs by sulforhodamine B assay; format: functional; conditions: UACC-257, 48 h
OVCAR-5 = experiment: Cytotoxicity against human OVCAR5 cells after 48 hrs by sulforhodamine B assay; format: functional; conditions: OVCAR-5, 48 h
A498 [4] = experiment: Induction of apoptosis in human A498 cells assessed as increase in cytochrome C level at 0.5 uM after 6 to 48 hrs by Western blotting analysis; format: functional, cell-based
Outline: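 A498 cells exposed for 6, 12, 24, 36 or 48 h, then washed in PBS and lysed. Lysates were held on ice for 30 min and spun at 12 000g for 20 min. Supernatant protein was measured by Bradford assay, run on 10% SDS-PAGE and transferred to nitrocellulose. Blots were probed for AIF, Endo G, Apaf-1, cytochrome c, caspase 9 and caspase 3, with β-actin as loading control; n = 3 independent experiments.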

M14 = experiment: Cytotoxicity against human M14 cells after 48 hrs by sulforhodamine B assay; format: functional; conditions: M14, 48 h
SR = experiment: Cytotoxicity against human SR cells after 48 hrs by sulforhodamine B assay; format: functional
A498 [5] = experiment: Cytotoxicity against human A498 cells after 48 hrs by sulforhodamine B assay; format: functional; conditions: A498, 48 h
HL-60(TB) = experiment: Cytotoxicity against human HL-60(TB) cells after 48 hrs by sulforhodamine B assay; format: functional; conditions: HL-60, 48 h
MDA-MB-435 = experiment: Cytotoxicity against human MDA-MB-435 cells after 48 hrs by sulforhodamine B assay; format: functional; conditions: MDA-MB-435, 48 h
PC-3 = experiment: Cytotoxicity against human PC3 cells after 48 hrs by sulforhodamine B assay; format: functional; conditions: PC-3, 48 h
NCI-H226 = experiment: Cytotoxicity against human NCI-H226 cells after 48 hrs by sulforhodamine B assay; format: functional; conditions: NCI-H226, 48 h
786-0 = experiment: Cytotoxicity against human 786-0 cells after 48 hrs by sulforhodamine B assay; format: functional; conditions: 786-0, 48 h
SK-MEL-5 = experiment: Cytotoxicity against human SK-MEL-5 cells after 48 hrs by sulforhodamine B assay; format: functional; conditions: SK-MEL-5, 48 h
TK-10 = experiment: Cytotoxicity against human TK10 cells after 48 hrs by sulforhodamine B assay; format: functional; conditions: TK-10, 48 h
HL-60 = experiment: Cytotoxicity against human HL60 cells after 48 hrs by MTT assay; format: functional, cell-based; conditions: HL-60, 48 h
Outline: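 Cells were treated with a range of concentrations for 48 h. Viability was read by MTT: formazan was dissolved in DMSO and absorbance read at 570 nm. Untreated or 0.1% DMSO cells served as control. Data are mean from three independent experiments. HL-60, H460 and COLO 205 were kept in RPMI-1640 with 10% FBS and penicillin/streptomycin.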

U-251 = experiment: Cytotoxicity against human U251 cells after 48 hrs by sulforhodamine B assay; format: functional; conditions: U-251, 48 h
MOLT-4 = experiment: Cytotoxicity against human MOLT4 cells after 48 hrs by sulforhodamine B assay; format: functional; conditions: MOLT-4, 48 h
[6] = Cytotoxicity against human EKVX cells after 48 hrs by sulforhodamine B assay; format: functional
A498 [7] = experiment: Antitumor activity against human A498 cells xenografted in ip dosed BALB/cAnN.Cg-Foxn1nu/CrlNarl nude mouse assessed as suppression of tumor growth administered qd for 5 times a week for 28 days measured every 7 days; format: functional, organism-based; outline: as §1
SNB-19 = experiment: Cytotoxicity against human SNB19 cells after 48 hrs by sulforhodamine B assay; format: functional; conditions: SNB-19, 48 h
SK-OV-3 = experiment: Cytotoxicity against human SKOV3 cells after 48 hrs by sulforhodamine B assay; format: functional; conditions: SK-OV-3, 48 h
K562 = experiment: Cytotoxicity against human K562 cells after 48 hrs by sulforhodamine B assay; format: functional; conditions: K562, 48 h
A498 [8] = experiment: Induction of cell cycle arrest at G2/M phase in human A498 cells assessed as increase in cyclin B1 expression at 0.5 uM after 6 hrs by Western blotting analysis; format: functional, cell-based
Outline: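 A498 cells exposed to 0.5 µM for 6, 12, 24, 36 or 48 h, then lysed on ice 30 min and spun 12 000g 20 min. Protein measured by Bradford; 20 µg per lane run on 10% SDS-PAGE, transferred to nitrocellulose, probed for cyclin B1 and CDK1, β-actin as loading control; n = 3 independent experiments.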

[9] = read-out: pLC50 (the source's name) (converted)

Molecule `OCc1ccc(Cn2c3ccccc3c3oc(CO)cc32)o1` has an Activity (A498 [1]) of 18.09%, a GI50 (SN12C) of over 100 µM and a CC50 (SN12C; [9]) of over 100 µM. It also gave a TGI (SN12C; read-out: pTGI) of over 100 µM, a GI50 (SF-539) of over 100 µM and a CC50 (SF-539; [9]) of over 100 µM. It also gave a TGI (SF-539; read-out: pTGI) of over 100 µM, an Activity (A498 [2]) of 12.7% and an inhibition in vivo at 60 mg/kg/day (A498 [3]) of 80%. The GI50 (UACC-257) was 1.45 µM, the CC50 (UACC-257; [9]) was over 100 µM and the TGI (UACC-257; read-out: pTGI (converted)) was 4.37 µM. For the same molecule, the GI50 (OVCAR-5) was 0.331 µM, the TGI (OVCAR-5; read-out: pTGI (converted)) was 1.2 µM and the Activity (A498 [4]) was “Active”. It also gave a GI50 (M14) of 13.2 µM, a CC50 (M14; [9]) of over 100 µM and a TGI (M14; read-out: pTGI) of over 100 µM. It also gave a GI50 (SR) of 89.1 µM, a CC50 (SR; [9]) of over 100 µM and a TGI (SR; read-out: pTGI) of over 100 µM. For the same molecule, the GI50 (A498 [5]) was 0.141 µM, the CC50 (A498 [5]; read-out: pLC50 (converted)) was 0.661 µM and the TGI (A498 [5]; read-out: pTGI (converted)) was 0.302 µM. It also gave a GI50 (HL-60(TB)) of over 100 µM, a CC50 (HL-60(TB); [9]) of over 100 µM and a TGI (HL-60(TB); read-out: pTGI) of over 100 µM. The GI50 (MDA-MB-435) was over 100 µM, the CC50 (MDA-MB-435; [9]) was over 100 µM and the TGI (MDA-MB-435; read-out: pTGI) was over 100 µM. The GI50 (PC-3) was 55 µM, the CC50 (PC-3; [9]) was over 100 µM and the TGI (PC-3; read-out: pTGI) was over 100 µM. For the same molecule, the GI50 (NCI-H226) was 0.224 µM, the TGI (NCI-H226; read-out: pTGI (converted)) was 0.55 µM and the GI50 (786-0) was 50.1 µM. The CC50 (786-0; [9]) was over 100 µM, the TGI (786-0; read-out: pTGI) was over 100 µM and the GI50 (SK-MEL-5) was over 100 µM. For the same molecule, the CC50 (SK-MEL-5; [9]) was over 100 µM, the TGI (SK-MEL-5; read-out: pTGI) was over 100 µM and the GI50 (TK-10) was 0.537 µM. It also gave a CC50 (TK-10; [9]) of over 100 µM, a TGI (TK-10; read-out: pTGI (converted)) of 3.24 µM and an IC50 (HL-60) of over 50 µM. For the same molecule, the GI50 (U-251) was 30.9 µM, the CC50 (U-251; [9]) was over 100 µM and the TGI (U-251; read-out: pTGI) was over 100 µM. The GI50 (MOLT-4) was 77.6 µM, the CC50 (MOLT-4; [9]) was over 100 µM and the TGI (MOLT-4; read-out: pTGI) was over 100 µM. The GI50 [6] was 24 µM, the CC50 [6, 9] was over 100 µM and the TGI ([6]; read-out: pTGI) was over 100 µM. The Activity (A498 [7]) was “Dose-dependent effect”, the GI50 (SNB-19) was over 100 µM and the CC50 (SNB-19; [9]) was over 100 µM. For the same molecule, the TGI (SNB-19; read-out: pTGI) was over 100 µM, the GI50 (SK-OV-3) was over 100 µM and the CC50 (SK-OV-3; [9]) was over 100 µM. It also gave a TGI (SK-OV-3; read-out: pTGI) of over 100 µM, a GI50 (K562) of 45.7 µM and a CC50 (K562; [9]) of over 100 µM. The TGI (K562; read-out: pTGI) was over 100 µM and the Activity (A498 [8]) was “Active”.
